Measurements: PubChem BioAssay AID1019 (Sanford-Burnham Center for Chemical Genomics, 2008)
In all, about 190,000 compounds went through this assay and fewer than 10 were called active.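 The calls were made as follows: active = over 50% inhibition of intestinal alkaline phosphatase at 20 µM in the single-dose screen; inactive = the rest.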 The list is a sample of the results.

Each molecule was assayed on alkaline phosphatase, intestinal [Bos taurus] (assay: IAP enzyme activity blockers – biochemical, bovine IAP, CDP-star luminescence, selectivity assay for TNAP inhibitor project, primary screen (AID 1019)). Settings: purified bovine IAP, 30 min, at 20 µM, active compounds read high.
Summary of the method: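 System: Purified bovine intestinal alkaline phosphatase (IAP) enzyme | Input: IAP diluted 1/65,000,000 in the well | Also added: CDP-star chemiluminescent phosphatase substrate, 30 µM final | Dosing: 20 µM single dose | Times: Enzyme reaction for 30 min at room temperature | Detection: Luminescence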

inhibition, inactive:
COc1ccc(C(=O)Nc2ccc(N3CCC(C)CC3)cc2)cc1Br -10.7%
O=C(CSc1ccccc1)Nc1cc(Cl)ccc1Oc1ccccc1 6.2%
N/C(Cc1ccc([N+](=O)[O-])cc1)=N\OC(=O)C1CCCCC1 -0.5%
CCCCS(=O)c1snnc1C (stereo not drawn) -11.4%
C[C@@H]1NC(=O)c2cc([N+](=O)[O-])cc(F)c2NCCC[C@@H](C(N)=O)NC(=O)[C@H](CC(N)=O)NC1=O 38.7%
CCN(CC)C(=O)Oc1ccc(OC(=O)N(CC)CC)cc1 -10.3%
CC(=O)NCC(=O)N(Cc1ccco1)C1(C(=O)NC2CCCC2)CCCCC1 3.8%
CCOC(=O)c1c(CN(C)C)n(-c2ccccc2)c2cc(Br)c(O)cc12 -6.7%
CC(C)C(=O)Nc1ccc2oc(=O)ccc2c1 7%
CCOC(=O)/C(C#N)=C/c1ccc(N2CCCCC2)cc1 11.8%
CC(C)(c1ccccc1)c1ccc(OCCN)cc1 14.7%
COC(=O)Cc1ccc(NC(=S)NCc2ccco2)cc1 4%
COc1ccc(/C=N/N=C2/C(=O)Nc3ccccc32)cc1O 5%
COc1cc(NS(=O)(=O)c2ccc(NC(=O)CN3C(=O)c4ccccc4C3=O)cc2)ncn1 3.8%
CN(C)CCN=c1cc(-c2ccccc2)oc2ccc(Cl)cc12 -8.9%
CC(C)(C)NC(=O)c1ccc(Cn2cc(C(F)(F)F)ccc2=O)cc1 4.3%
Oc1ccc(N2CCN(C(=S)NCc3ccccc3)CC2)cc1 6.1%
CCCCN(CC)CCCNC(=O)c1ccc(CSc2nc3ccncc3[nH]2)cc1 -24%
O=C(CCc1ccccc1)Nc1nn[nH]n1 5.5%
CC1CCCN(CC(O)COc2ccc3c(c2)OCO3)C1 (stereo not drawn) 3.1%
Cc1ccccc1C1CC(c2cccs2)=NN1S(C)(=O)=O (stereo not drawn) 18.1%
CCN(c1ccccc1)S(=O)(=O)c1ccc2[nH]c(=O)[nH]c2c1 3.4%
O=S(=O)(NCCc1ccc(F)cc1)c1cccc2cccnc12 10.8%
COc1cc(/C=C/C(=O)OCC(=O)N2CCOCC2)ccc1OCC#N -7.3%
O=C(Cn1cnc2ccccc21)N/N=C/c1ccco1 -22.7%
CC1CC(C)CN(CCC(=O)Nc2ccc3c(c2)CCC3)C1 (stereo not drawn) -14.7%
O=C(COC(=O)/C=C/c1ccc(S(=O)(=O)N2CCCCCC2)cc1)NCc1ccccc1Cl 14.5%
CCCNC(=O)NC(=O)COC(=O)CC(NC(N)=O)c1ccc(Cl)cc1 (stereo not drawn) 7.6%
Cc1c(C=O)c2ccccc2n1CC(=O)O -6.7%
CCn1nc(C)c(CN2CCN(Cc3ccc(OC)c(C)c3C)C(CCO)C2)c1C (stereo not drawn) -4.7%
COc1ccc(C2CC(c3cccs3)Nc3nnnn32)cc1 (stereo not drawn) 16.6%
CCN(CC)C(=O)N(CC)Cc1ccccc1 -1.7%
Cc1ccc(Nc2c(F)c(F)c(F)c(F)c2C(=O)O)c(C)c1 1.3%
C=CCN(c1ccc(Cl)cc1)S(=O)(=O)c1cccc(C(=O)OCC(=O)N(C)C)c1 -6.8%
Cn1cc(-c2ccccc2)cc(C#N)c1=O -3.4%
CC(C)(C)n1ncc2c(=O)n(Cc3ccc(Cl)cc3)cnc21 -1.6%
CCCCCCCNc1nc(Cl)nc(NCCO)n1 -10.7%
CCOC(=O)C1(Cc2ccccc2C(F)(F)F)CCN(C(=O)c2cc(C)n(C)n2)CC1 -5.4%
CCN(CC)CCNc1nc(-c2ccc(OC(F)F)cc2)c(C)s1 -8.2%
O=C(Nc1cccc(F)c1)c1coc(=O)c(Br)c1 13.2%
COC(=O)c1ccc(C(=O)OC)c(NC(=S)N2CCN(c3ccc(F)cc3)CC2)c1 -5.9%
CC(NC(=O)CCC(=O)N1CCN(S(=O)(=O)c2ccc(Cl)cc2)CC1)c1ccccc1 (stereo not drawn) -56.8%
COc1cc(C(=S)NC2CCCCC2)ccc1O 5.4%
CCOc1ccc(NC(=S)NC(=O)/C=C/c2ccc(OC)cc2)c([N+](=O)[O-])c1 -34%
C=CCO/N=C/C1=C(O)C(C(=O)OC)C(C)(C)CC1=O (stereo not drawn) -21.8%
CC(NC(=O)CC1SC(N)=NC1=O)c1ccccc1 (stereo not drawn) -8.1%
C/C(=N\NC(=O)c1ccc(CSc2nc(C)cc(C)n2)cc1)C1CCCCC1 -2.1%
COc1ccc(OC)c(CNC(=O)c2cc(=O)[nH]c3ccc(S(=O)(=O)N4CCCC4)cc23)c1 9.9%
Cc1cccc(NC(=O)c2nnn(-c3cccc(C(F)(F)F)c3)c2N)c1 6.8%
CCOC(=O)N1CCN(C(=O)C2CCN(Cc3ccc(OC)cc3OC)CC2)CC1 3.5%
O=C(NCCc1ccccc1)C1CCN(S(=O)(=O)c2ccc(Br)s2)CC1 2.9%
CSc1nc2c(c(=O)[nH]1)C(c1cccc(Cl)c1Cl)CC(=O)N2 (stereo not drawn) -12.6%
Cc1ccc(CCC(=O)Nc2ncc(Cc3cc(Cl)ccc3Cl)s2)o1 5.3%
